ChEMBL document CHEMBL1806443, “Novel imidazo[4,5-b]pyridine and triaza-benzo[c]fluorene derivatives: synthesis, antiproliferative activity and DNA binding studies” (Eur J Med Chem, 2011)
The source made the active and inactive calls. The calls are words filed in the database; no cut-off is given here.

Legend:
[1] = system: HEp-2; assay: Cytostatic activity against human Hep2 cells at 1 to 10 uM after 72 hrs by MTT assay; format: functional, cell-based
Summary of the method: (§1)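 Monolayers in DMEM with 10% FBS, 2 mM L-glutamine, penicillin and streptomycin (37 °C, 5% CO2) were seeded at 3000–6000 cells/well on day 0. Five 10-fold dilutions (0.01–100 µM) were added, followed by 72-h incubation and MTT read-out. Absorbances were converted to percentage growth by the NIH formulae. Each point was run in quadruplicate in three experiments; ANOVA with Tukey test.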

[2] = system: WI-38; assay: Antiproliferative activity against human WI38 cells after 72 hrs by MTT assay; format: cell-based; details: Homo sapiens, WI-38, 72 h
Summary of the method: (§2)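 Monolayer cells in DMEM with 10% FBS, 2 mM L-glutamine, penicillin and streptomycin at 37 °C, 5% CO2. Seeded at 3000-6000 cells/well by doubling time on day 0. Five 10-fold dilutions (0.01–100 µM) were added and incubated 72 h. MTT read-out, converted to percentage growth. IC50 by linear regression between bracketing concentrations. Quadruplicate points, three independent experiments, ANOVA/Tukey p<0.05.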

[3] = system: SK-BR-3; assay: Cytostatic activity against human SKBR3 cells at 1 to 10 uM after 72 hrs by MTT assay; format: functional, cell-based; summary of the method: as §1
[4] = system: Nucleic Acid; assay: Binding affinity to calf thymus DNA assessed as change in melting temperature at compound to polynucleotide ratio of 0.1 by UV-VIS spectroscopic analysis; format: nucleic-acid assay; details: Bos taurus
Summary of the method: (§3)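 ct-DNA alone or with compound at set r = [compound]/[polynucleotide], in cacodylate buffer pH 7.0, I = 0.05 mol dm^-3. Absorbance at 260 nm followed against temperature, ligand absorbance subtracted, curves normalized. Tm is the transition midpoint, from the first-derivative maximum or by tangent method. ΔTm = Tm(complex) − Tm(free DNA), mean of ≥2 runs, error ±0.5 °C.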

[5] = system: SK-BR-3; assay: Antiproliferative activity against human SKBR3 cells after 72 hrs by MTT assay; format: functional, cell-based; details: Homo sapiens, SK-BR-3, 72 h; summary of the method: as §2
[6] = system: MIA PaCa-2; assay: Antiproliferative activity against human MIAPaCa2 cells after 72 hrs by MTT assay; format: functional, cell-based; details: Homo sapiens, MIA PaCa-2, 72 h; summary of the method: as §2
[7] = system: Nucleic Acid; assay: Binding affinity to calf thymus DNA assessed as change in melting temperature at compound to polynucleotide ratio of 0.5 by UV-VIS spectroscopic analysis; format: nucleic-acid assay; details: Bos taurus; summary of the method: as §3
[8] = system: HeLa; assay: Cytostatic activity against human HeLa cells at 1 to 10 uM after 72 hrs by MTT assay; format: functional, cell-based; summary of the method: as §1
[9] = system: Nucleic Acid; assay: Binding affinity to calf thymus DNA assessed as appearance of weak positive CD band at compound to DNA ratio of > 0.3 and 350 to 400 nm wavelength by circular dichroism spectroscopy; format: nucleic-acid assay; details: Bos taurus
Summary of the method: (§4)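 CD spectra of ct-DNA (1.0 × 10^-5 mol dm^-3, as phosphate) titrated with compound at 25 °C. Sodium cacodylate buffer pH 7.0, I = 0.05 mol dm^-3, 1 cm quartz cuvette. DNA band (~274–275 nm) and induced bands above 300 nm followed versus r = [compound]/[ct-DNA].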

[10] = system: Nucleic Acid; assay: Binding affinity to calf thymus DNA assessed as appearance of weak, negative CD band at 325 nm wavelength by circular dichroism spectroscopy; format: nucleic-acid assay; details: Bos taurus; summary of the method: as §4
[11] = system: Nucleic Acid; assay: Binding affinity to calf thymus DNA assessed as fluorescence quenching at compound to DNA ratio of 0.20 by fluorimetric titrations; format: nucleic-acid assay; details: Bos taurus
Summary of the method: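 Fluorimetric titration: portions of ct-DNA (sonicated, filtered, concentration as phosphate) added to compound in cacodylate buffer pH 7.0, I = 0.05 mol dm^-3. Emission 350–600 nm, sample absorbance <0.05 at excitation, mostly DNA excess (r < 0.1). Ks and n = [bound compound]/[DNA phosphate] by non-linear least-squares Scatchard fitting.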

[12] = system: Nucleic Acid; assay: Binding affinity to calf thymus DNA assessed as hypochromic changes at 342 nm wavelength by UV-Vis spectrophotometric titrations; format: nucleic-acid assay; details: Bos taurus
Summary of the method: (§5)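 UV/Vis titration: aliquots of ct-DNA (concentration as phosphate) added to compound solution in sodium cacodylate buffer pH 7.0, I = 0.05 mol dm^-3, 1 cm quartz cuvettes. Hypochromism followed at band maxima. Compound absorbance linear up to 2.0 × 10^-5 mol dm^-3. Binding data fitted by the Scatchard equation.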

[13] = system: MCF7; assay: Antiproliferative activity against human MCF7 cells after 72 hrs by MTT assay; format: functional, cell-based; details: Homo sapiens, MCF7, 72 h; summary of the method: as §2
[14] = system: HEp-2; assay: Antiproliferative activity against human Hep2 cells after 72 hrs by MTT assay; format: functional, cell-based; details: Homo sapiens, HEp-2, 72 h; summary of the method: as §2
[15] = system: Nucleic Acid; assay: Binding affinity to calf thymus DNA assessed as change in melting temperature at compound to polynucleotide ratio of 0.2 by UV-VIS spectroscopic analysis; format: nucleic-acid assay; details: Bos taurus; summary of the method: as §3
[16] = system: MIA PaCa-2; assay: Cytostatic activity against human MIAPaCa2 cells at 1 to 10 uM after 72 hrs by MTT assay; format: functional, cell-based; summary of the method: as §1
[17] = system: Nucleic Acid; assay: Binding affinity to calf thymus DNA assessed as change in melting temperature at compound to polynucleotide ratio of 0.3 by UV-VIS spectroscopic analysis; format: nucleic-acid assay; details: Bos taurus; summary of the method: as §3
[18] = system: Nucleic Acid; assay: Binding affinity to calf thymus DNA assessed as hypochromic changes at 327 nm wavelength by UV-Vis spectrophotometric titrations; format: nucleic-acid assay; details: Bos taurus; summary of the method: as §5
[19] = system: WI-38; assay: Cytostatic activity against human WI38 cells at 1 to 10 uM after 72 hrs by MTT assay; format: ADME, cell-based; details: wi-38, 72 h; summary of the method: as §1
[20] = system: MCF7; assay: Cytostatic activity against human MCF7 cells at 1 to 10 uM after 72 hrs by MTT assay; format: functional, cell-based; summary of the method: as §1
[21] = system: SW-620; assay: Antiproliferative activity against human SW620 cells after 72 hrs by MTT assay; format: functional, cell-based; details: Homo sapiens, SW-620, 72 h; summary of the method: as §2
[22] = system: HeLa; assay: Antiproliferative activity against human HeLa cells after 72 hrs by MTT assay; format: functional, cell-based; details: Homo sapiens, HeLa, 72 h; summary of the method: as §2
[23] = system: Nucleic Acid; assay: Binding affinity to calf thymus DNA assessed as hypochromic changes at 360 nm wavelength by UV-Vis spectrophotometric titrations; format: nucleic-acid assay; details: Bos taurus; summary of the method: as §5
[24] = system: SW-620; assay: Cytostatic activity against human SW620 cells at 1 to 10 uM after 72 hrs by MTT assay; format: functional, cell-based; summary of the method: as §1

C[n+]1cccc2c1nc1ccc3ccccc3n12.[I-]
Activity [1]: Active
IC50 [2]: 6.27 µM
Activity [3]: Active
ΔTm [4]: 1.6 °C
IC50 [5]: 3.51 µM
IC50 [6]: 8.56 µM
ΔTm [7]: 6.1 °C
Activity [8]: Active
Activity [9]: Active
Activity [10]: Active
log Ks [11]: 4.9
Activity [12]: 37%
IC50 [13]: 7.56 µM
IC50 [14]: 13.2 µM
ΔTm [15]: 2.6 °C
Activity [16]: Active
ΔTm [17]: 4.25 °C
Activity [18]: 28%
Activity [19]: Toxic
Activity [20]: Active
IC50 [21]: 14.8 µM
IC50 [22]: 7.52 µM
Activity [23]: 38%
Activity [24]: Active
